Experimental data: ChEMBL document CHEMBL3616444, “Design, synthesis and pharmacological evaluation of pyrimidobenzothiazole-3-carboxylate derivatives as selective L-type calcium channel blockers” (Bioorg Med Chem, 2015)
pIC50: −log10 of the molar value.

Legend:
Rattus norvegicus [1] = experiment: Antihypertensive activity in Norwegian albino rat model of DOCA-salt-induced hypertension assessed as inhibition of systolic blood pressure at 10 mg/kg, po after 9 hrs by non-invasive tail cuff method relative to control; type: functional
Outline: (§1)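 DOCA-salt hypertensive rats; systolic pressure by tail cuff after 10 mg/kg, recorded hourly from 0 to 10 h; percent inhibition computed. Data as mean ± SEM, repeated-measures ANOVA.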

Rattus norvegicus [2] = experiment: Antihypertensive activity in Norwegian albino rat model of DOCA-salt-induced hypertension assessed as inhibition of systolic blood pressure at 10 mg/kg, po after 8 hrs by non-invasive tail cuff method relative to control; type: functional; outline: as §1
Rattus norvegicus [3] = experiment: Antihypertensive activity in Norwegian albino rat model of DOCA-salt-induced hypertension assessed as inhibition of systolic blood pressure at 10 mg/kg, po after 2 hrs by non-invasive tail cuff method relative to control; type: functional; outline: as §1
Rattus norvegicus [4] = experiment: Antihypertensive activity in Norwegian albino rat model of DOCA-salt-induced hypertension assessed as inhibition of systolic blood pressure at 10 mg/kg, po after 10 hrs by non-invasive tail cuff method relative to control; type: functional; outline: as §1
physchem = details: buffer, pH 7.4
[5] = Inhibition of porcine kidney ACE assessed as reduction in hippuryl-histidyl-leucine hydrolysis to hippuric acid release incubated for 30 mins high-throughput colorimetric method; design: species or system Sus scrofa
Outline: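 Porcine kidney ACE in 1 M sodium borate buffer pH 8.2 with 0.3 M NaCl and 5 mM HHL substrate (stock); 37 °C for 30 min, stopped with 1 M HCl. Released hippuric acid complexed with pyridine and benzene sulfonyl chloride, cooled on ice, yellow colour read at 410 nm; IC50 from log plots, at least five determinations per concentration.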

[6] = molecular target: Myosin light chain kinase, smooth muscle (Homo sapiens, UniProt Q15746); experiment: Inhibition of MLCK (unknown origin) incubated for 15 mins using [gamma-32P]-ATP by scintillation counting method; details: for pIC50: read-out: IC50; for IC50: read-out: pIC50 (converted)
Outline: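 Active MLCK thawed on ice with kinase assay and dilution buffers and substrate; reaction with γ-32P-ATP incubated 15 min at 30 °C in a water bath, spotted on phosphocellulose P81 paper, washed three times ~10 min in 1% phosphoric acid. Radioactivity by scintillation counting, blank-corrected cpm converted to specific activity (nmol/min/mg); IC50 from log plots, at least five determinations per concentration.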

Rattus norvegicus [7] = experiment: Antihypertensive activity in Norwegian albino rat assessed as inhibition of systolic blood pressure at 10 mg/kg, po after 1 hr by invasive carotid artery cannulation method relative to control; type: functional
Rattus norvegicus [8] = experiment: Antihypertensive activity in Norwegian albino rat model of DOCA-salt-induced hypertension assessed as inhibition of systolic blood pressure at 10 mg/kg, po after 1 hr by non-invasive tail cuff method relative to control; type: functional; outline: as §1
Rattus norvegicus [9] = experiment: Antihypertensive activity in Norwegian albino rat model of DOCA-salt-induced hypertension assessed as inhibition of systolic blood pressure at 10 mg/kg, po after 4 hrs by non-invasive tail cuff method relative to control; type: functional; outline: as §1
Rattus norvegicus [10] = experiment: Antihypertensive activity in Norwegian albino rat model of DOCA-salt-induced hypertension assessed as inhibition of systolic blood pressure at 10 mg/kg, po after 5 hrs by non-invasive tail cuff method relative to control; type: functional; outline: as §1
Rattus norvegicus [11] = experiment: Antihypertensive activity in Norwegian albino rat model of DOCA-salt-induced hypertension assessed as inhibition of systolic blood pressure at 10 mg/kg, po after 7 hrs by non-invasive tail cuff method relative to control; type: functional; outline: as §1
Rattus norvegicus [12] = experiment: Antihypertensive activity in Norwegian albino rat model of DOCA-salt-induced hypertension assessed as inhibition of systolic blood pressure at 10 mg/kg, po after 3 hrs by non-invasive tail cuff method relative to control; type: functional; outline: as §1
Rattus norvegicus [13] = experiment: Antihypertensive activity in Norwegian albino rat assessed as inhibition of systolic blood pressure at 10 mg/kg, po after 4 hrs by invasive carotid artery cannulation method relative to control; type: functional
Rattus norvegicus [14] = experiment: Antihypertensive activity in Norwegian albino rat assessed as inhibition of systolic blood pressure at 10 mg/kg, po after 2 hrs by invasive carotid artery cannulation method relative to control; type: functional
Rattus norvegicus [15] = experiment: Gastrointestinal toxicity in Norwegian rat assessed as ulcerative index at 50 mg/kg, po after 17 hrs; type: organism-based; details: in vivo
Rattus norvegicus [16] = experiment: Antihypertensive activity in Norwegian albino rat assessed as inhibition of systolic blood pressure at 10 mg/kg, po after 0.3 hrs by invasive carotid artery cannulation method relative to control; type: functional
Rattus norvegicus [17] = experiment: Antihypertensive activity in Norwegian albino rat model of DOCA-salt-induced hypertension assessed as inhibition of systolic blood pressure at 10 mg/kg, po after 6 hrs by non-invasive tail cuff method relative to control; type: functional; outline: as §1
Rattus norvegicus [18] = experiment: Antihypertensive activity in Norwegian albino rat assessed as inhibition of systolic blood pressure at 10 mg/kg, po after 0.15 hrs by invasive carotid artery cannulation method relative to control; type: functional
Rattus norvegicus [19] = experiment: Antihypertensive activity in Norwegian albino rat assessed as inhibition of systolic blood pressure at 10 mg/kg, po after 3 hrs by invasive carotid artery cannulation method relative to control; type: functional
[20] = Cmax in Sprague-Dawley rat at 10 mg/kg, iv by HPLC method; type: ADME, organism-based; design: dose 10 mg/kg, route intravenous; details: in vivo
[21] = Elimination half life in Sprague-Dawley rat at 20 mg/kg, po by HPLC method; type: ADME, organism-based; details: in vivo, read-out: beta t1/2 (converted)
[22] = AUC (0 to infinity) in Sprague-Dawley rat at 20 mg/kg, po by HPLC method; type: ADME, organism-based; design: dose 20 mg/kg, route oral, time infinity; details: in vivo
[23] = AUC (0 to infinity) in Sprague-Dawley rat at 10 mg/kg, iv by HPLC method; type: ADME, organism-based; design: dose 10 mg/kg, route intravenous, time infinity; details: in vivo
[24] = Tmax in Sprague-Dawley rat at 20 mg/kg, po by HPLC method; type: ADME, organism-based; details: in vivo
[25] = Oral bioavailability in Sprague-Dawley rat at 20 mg/kg by HPLC method; type: ADME, organism-based; details: in vivo
[26] = Elimination half life in Sprague-Dawley rat at 10 mg/kg, iv by HPLC method; type: ADME, organism-based; details: in vivo, read-out: beta t1/2 (converted)
[27] = Cmax in Sprague-Dawley rat at 20 mg/kg, po by HPLC method; type: ADME, organism-based; design: dose 20 mg/kg, route oral; details: in vivo
[28] = Retardation factor of the compound by HPTLC method; type: physicochemical
Outline: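 Pre-coated silica gel 60 F254 plates (200 µm layer); 5 µl sample applied as 5 mm bands; toluene/acetonitrile (9:1) mobile phase, ascending development to 90 mm in a chamber pre-saturated 15 min.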

[29] = Retention time of the compound by HPLC method; type: physicochemical
Outline: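 HPLC run with 20 µl injection, 1.0 ml/min flow, 25 °C, detection at 343 nm or 258 nm depending on compound.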

Rattus norvegicus [30] = experiment: Antihypertensive activity in Norwegian albino rat assessed as inhibition of diastolic blood pressure at 10 mg/kg, po after 2 hrs by invasive carotid artery cannulation method relative to control
Rattus norvegicus [31] = experiment: Antihypertensive activity in Norwegian albino rat assessed as inhibition of diastolic blood pressure at 10 mg/kg, po after 1 hr by invasive carotid artery cannulation method relative to control
Rattus norvegicus [32] = experiment: Antihypertensive activity in Norwegian albino rat assessed as inhibition of diastolic blood pressure at 10 mg/kg, po after 4 hrs by invasive carotid artery cannulation method relative to control
Rattus norvegicus [33] = experiment: Antihypertensive activity in Norwegian albino rat assessed as inhibition of diastolic blood pressure at 10 mg/kg, po after 0.15 hrs by invasive carotid artery cannulation method relative to control
Rattus norvegicus [34] = experiment: Antihypertensive activity in Norwegian albino rat assessed as inhibition of diastolic blood pressure at 10 mg/kg, po after 0.3 hrs by invasive carotid artery cannulation method relative to control
Rattus norvegicus [35] = experiment: Antihypertensive activity in Norwegian albino rat assessed as inhibition of diastolic blood pressure at 10 mg/kg, po after 3 hrs by invasive carotid artery cannulation method relative to control

Myosin light chain kinase, smooth muscle, sequence (Q15746 whole entry): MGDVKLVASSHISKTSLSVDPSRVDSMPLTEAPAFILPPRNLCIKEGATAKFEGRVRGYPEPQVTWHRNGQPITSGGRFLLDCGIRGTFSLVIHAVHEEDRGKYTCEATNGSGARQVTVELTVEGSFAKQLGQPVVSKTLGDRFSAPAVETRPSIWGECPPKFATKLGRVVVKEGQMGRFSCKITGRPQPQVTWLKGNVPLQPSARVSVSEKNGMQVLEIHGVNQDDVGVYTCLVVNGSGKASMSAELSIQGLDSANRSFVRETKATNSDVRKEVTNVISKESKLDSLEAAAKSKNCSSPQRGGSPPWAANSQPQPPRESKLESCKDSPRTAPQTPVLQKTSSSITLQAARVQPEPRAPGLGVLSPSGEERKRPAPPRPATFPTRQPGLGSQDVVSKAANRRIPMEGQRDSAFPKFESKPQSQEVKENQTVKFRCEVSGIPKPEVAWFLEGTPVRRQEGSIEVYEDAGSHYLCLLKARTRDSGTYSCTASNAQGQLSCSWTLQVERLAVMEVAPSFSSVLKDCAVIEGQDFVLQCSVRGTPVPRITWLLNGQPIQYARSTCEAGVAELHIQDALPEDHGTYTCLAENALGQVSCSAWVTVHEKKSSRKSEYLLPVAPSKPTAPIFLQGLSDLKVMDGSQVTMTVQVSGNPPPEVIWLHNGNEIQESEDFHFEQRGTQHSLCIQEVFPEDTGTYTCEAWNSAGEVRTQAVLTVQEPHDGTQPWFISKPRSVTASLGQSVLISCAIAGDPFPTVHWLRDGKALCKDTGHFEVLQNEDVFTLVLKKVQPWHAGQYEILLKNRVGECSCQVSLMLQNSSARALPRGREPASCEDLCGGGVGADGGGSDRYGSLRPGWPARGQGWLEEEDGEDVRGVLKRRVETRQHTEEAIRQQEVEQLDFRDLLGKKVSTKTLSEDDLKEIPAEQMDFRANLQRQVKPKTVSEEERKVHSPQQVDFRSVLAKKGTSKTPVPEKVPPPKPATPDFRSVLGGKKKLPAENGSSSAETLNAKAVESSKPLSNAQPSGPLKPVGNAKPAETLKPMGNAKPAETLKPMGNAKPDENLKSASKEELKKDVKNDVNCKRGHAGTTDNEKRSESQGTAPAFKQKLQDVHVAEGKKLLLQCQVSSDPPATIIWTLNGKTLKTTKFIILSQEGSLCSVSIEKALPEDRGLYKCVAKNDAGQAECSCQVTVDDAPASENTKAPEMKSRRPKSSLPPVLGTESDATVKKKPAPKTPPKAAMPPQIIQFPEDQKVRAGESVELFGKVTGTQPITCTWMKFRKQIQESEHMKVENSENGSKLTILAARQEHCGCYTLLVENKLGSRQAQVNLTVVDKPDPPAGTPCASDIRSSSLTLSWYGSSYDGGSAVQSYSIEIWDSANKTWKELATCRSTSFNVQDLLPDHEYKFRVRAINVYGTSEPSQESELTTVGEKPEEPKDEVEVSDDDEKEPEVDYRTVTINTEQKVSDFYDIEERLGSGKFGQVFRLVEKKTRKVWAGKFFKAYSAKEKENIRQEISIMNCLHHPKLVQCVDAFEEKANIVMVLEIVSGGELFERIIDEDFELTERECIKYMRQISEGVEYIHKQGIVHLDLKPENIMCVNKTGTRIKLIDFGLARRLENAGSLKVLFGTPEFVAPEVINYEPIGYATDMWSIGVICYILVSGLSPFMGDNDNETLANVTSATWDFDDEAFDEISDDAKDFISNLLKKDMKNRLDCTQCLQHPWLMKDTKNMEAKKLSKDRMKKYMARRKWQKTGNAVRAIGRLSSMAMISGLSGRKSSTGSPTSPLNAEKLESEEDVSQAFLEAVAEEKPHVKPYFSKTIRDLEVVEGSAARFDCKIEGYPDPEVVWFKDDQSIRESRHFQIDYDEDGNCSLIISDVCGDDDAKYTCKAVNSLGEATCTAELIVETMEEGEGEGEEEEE

Row | SMILES | inhibition in vivo at 10 mg/kg (Rattus norvegicus [1]) [%] | inhibition in vivo at 10 mg/kg (Rattus norvegicus [2]) [%] | inhibition in vivo at 10 mg/kg (Rattus norvegicus [3]) [%] | inhibition in vivo at 10 mg/kg (Rattus norvegicus [4]) [%] | logD (physchem) | pIC50 [5] | pIC50 [6] | IC50 [6] [µM] | inhibition in vivo at 10 mg/kg (Rattus norvegicus [7]) [%] | inhibition in vivo at 10 mg/kg (Rattus norvegicus [8]) [%] | inhibition in vivo at 10 mg/kg (Rattus norvegicus [9]) [%] | inhibition in vivo at 10 mg/kg (Rattus norvegicus [10]) [%] | inhibition in vivo at 10 mg/kg (Rattus norvegicus [11]) [%] | inhibition in vivo at 10 mg/kg (Rattus norvegicus [12]) [%] | inhibition in vivo at 10 mg/kg (Rattus norvegicus [13]) [%] | inhibition in vivo at 10 mg/kg (Rattus norvegicus [14]) [%] | UI (Rattus norvegicus [15]) | inhibition in vivo at 10 mg/kg (Rattus norvegicus [16]) [%] | inhibition in vivo at 10 mg/kg (Rattus norvegicus [17]) [%] | inhibition in vivo at 10 mg/kg (Rattus norvegicus [18]) [%] | also measured
1 | COC(=O)C1=C(C)N=C2Sc3ccccc3N2C1c1ccc(OC)cc1 (stereo not drawn) | 40 | 35.6 | 1.78 | 48.9 | 4.64 | < 4.00 | 5.67 | 46700 | 15.9 | 1.33 | 20 | 24.4 | 31.1 | 13.3 | 42.5 | 27 | 0.54 | 7.08 | 25.3 | 4.42 | inhibition in vivo at 10 mg/kg (Rattus norvegicus [19]): 31%
2 | COC(=O)C1=C(C)N=C2Sc3ccccc3N2C1c1ccc([N+](=O)[O-])cc1 (stereo not drawn) | 46.9 | 42.5 | 4.87 | 46.9 | 4.49 | < 4.00 | 5.69 | 49000 | 15.9 | 0 | 24.8 | 27 | 40.3 | 13.7 | 48.7 | 24.8 | 0.2 | 4.42 | 38 | 2.21 | inhibition in vivo at 10 mg/kg (Rattus norvegicus [19]): 31%
3 | COC(=O)C1=C(C)N=C2Sc3ccccc3N2C1c1ccc(O)c(OC)c1 (stereo not drawn) | 40.1 | 37.8 | 5.41 | 41 | 3.89 | < 4.00 | 5.44 | 27200 | 15.9 | 0.9 | 19.8 | 27.5 | 36.5 | 13.1 | 42.5 | 27 | 0.2 | 7.08 | 32.4 | 4.42 | inhibition in vivo at 10 mg/kg (Rattus norvegicus [19]): 31%
4 | CCOC(=O)C1=C(C)N=C2Sc3ccccc3N2C1c1cccc([N+](=O)[O-])c1 (stereo not drawn) | 47.1 | 41.8 | 10.2 | 51.1 | 4.57 | < 4.00 | 5.68 | 47600 | 21.8 | 4.89 | 19.1 | 23.1 | 37.8 | 14.2 | 52.4 | 28.9 | 0.2 | 20 | 27.6 | 4 | Cmax [20]: 1630 ng/mL; half-life [21]: 5.4 h; AUC(0-inf) [22]: 840 ng·h/mL; AUC(0-inf) [23]: 1480 ng·h/mL; Tmax [24]: 0.5 h; bioavailability [25]: 56.8%; half-life [26]: 2.5 h; Cmax [27]: 400 ng/mL; Rf [28]: 4.2; Retention_time [29]: 3.045 min; inhibition in vivo at 10 mg/kg (Rattus norvegicus [19]): 42.2%
5 | COC(=O)C1=C(C)NC(C)=C(C(=O)OC)C1c1ccccc1[N+](=O)[O-] [NIFEDIPINE] | 52 | 47.6 | 10.7 | 54.2 |  | 5.63 | 5.69 |  |  | 4.89 | 19.1 | 23.1 | 41.8 | 14.2 |  |  | 0.54 |  | 32.9 |  | inhibition in vivo at 10 mg/kg (Rattus norvegicus [30]): 26.7%; inhibition in vivo at 10 mg/kg (Rattus norvegicus [31]): 16%; inhibition in vivo at 10 mg/kg (Rattus norvegicus [32]): 53.8%; inhibition in vivo at 10 mg/kg (Rattus norvegicus [33]): 6.22%; inhibition in vivo at 10 mg/kg (Rattus norvegicus [34]): 13.8%; inhibition in vivo at 10 mg/kg (Rattus norvegicus [35]): 37.3%
